# Measurements published in ChEMBL document CHEMBL4619807, “Exploration of Alternative Scaffolds for P2Y14 Receptor Antagonists Containing a Biaryl Core” (J Med Chem, 2020).
# The source made the active and inactive calls. The rule behind the calls is not given here.
# Assays:
# P2Y purinoceptor 14 [1] = biological target: T1, P2Y purinoceptor 14 (Mus musculus, UniProt Q9ESG6); assay: Inhibition of MRS4174 binding to mouse P2Y14R expressed in HEK293 cells pre-incubated for 30 mins before MRS4174 addition and further incubated for 30 mins by flow cytomtery based competitive fluorescence assay; assay type: cell-based
# T1 sequence (Q9ESG6 whole entry): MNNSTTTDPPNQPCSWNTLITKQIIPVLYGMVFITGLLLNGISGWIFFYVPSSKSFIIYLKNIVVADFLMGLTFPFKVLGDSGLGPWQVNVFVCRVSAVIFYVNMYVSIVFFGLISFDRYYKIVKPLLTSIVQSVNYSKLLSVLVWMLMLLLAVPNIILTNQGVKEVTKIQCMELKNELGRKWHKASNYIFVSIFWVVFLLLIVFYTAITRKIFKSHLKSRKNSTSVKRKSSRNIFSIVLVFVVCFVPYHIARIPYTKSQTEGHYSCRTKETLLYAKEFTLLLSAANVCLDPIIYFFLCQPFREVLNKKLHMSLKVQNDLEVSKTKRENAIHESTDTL
# Procedure, shortened: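 Competitive whole-cell binding in HEK293 cells stably expressing N-terminally HA-tagged mouse P2Y14R, grown in a 24-well plate to 80–90% confluency. Antagonist given at 1 nM–100 μM in serum-containing EMEM for 30 min at 37 °C, then tracer added at 20 nM final for 30 min.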
# [2] = Binding affinity to 5HT6 receptor (unknown origin); design: species or system Homo sapiens
# Homo sapiens = organism: Homo sapiens; assay: Selectivity index, ratio of IC50 for inhibition of MRS4174 binding to human P2Y14R expressed in CHO cells to IC50 for inhibition of MRS4174 binding to mouse P2Y14R expressed in […] cells; assay type: cell-based
# Procedure, shortened: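 Ratio of human to mouse IC50 from fluorescent-tracer binding. Human P2Y14R was in CHO cells in a 96-well format. Mouse P2Y14R was in HEK293 cells, with 30 min antagonist pre-incubation and then 20 nM tracer for 30 min at 37 °C. Both read by flow cytometry.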
# [3] = Half life in mouse liver microsomes; assay type: ADME, Microsome
# [4] = Solubility in 10% DMSO in water; assay type: physicochemical; conditions: buffer
# Procedure, shortened: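 Compound dissolved in DMSO without basification, then diluted with water to 10% DMSO at 1 mg/mL. Solubility was judged by the absence of precipitation on dilution.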
# [5] = Half life in rat at 0.5 mg/kg, iv; assay type: ADME, organism-based; conditions: in vivo
# P2Y purinoceptor 14 [6] = biological target: T2, P2Y purinoceptor 14 (Homo sapiens, UniProt Q15391); assay: cell-based
# T2 sequence (Q15391 whole entry): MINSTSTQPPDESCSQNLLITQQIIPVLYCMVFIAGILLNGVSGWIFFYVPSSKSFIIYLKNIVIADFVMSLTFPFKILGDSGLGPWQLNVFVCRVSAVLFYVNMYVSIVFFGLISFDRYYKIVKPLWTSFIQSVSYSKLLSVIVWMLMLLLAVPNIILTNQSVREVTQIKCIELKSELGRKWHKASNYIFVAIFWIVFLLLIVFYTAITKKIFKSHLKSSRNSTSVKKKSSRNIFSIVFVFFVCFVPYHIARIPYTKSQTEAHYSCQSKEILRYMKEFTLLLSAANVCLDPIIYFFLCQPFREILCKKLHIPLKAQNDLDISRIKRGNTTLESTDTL
# [7] = Bioavailability in rat at 1 to 10 mg/kg, ip; assay type: ADME, organism-based; conditions: in vivo
# Procedure, shortened: (§1)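 Rats dosed intraperitoneally at 1, 3 and 10 mg/kg and intravenously at 0.5 mg/kg. Solubilizing vehicle was aqueous DMSO. Plasma concentrations followed over time up to 12 h. Bioavailability derived from ip exposure relative to the iv dose.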
# [8] = Plasma concentration in rat at 1 mg/kg, ip after 2 hrs; assay type: ADME, organism-based; procedure, shortened: as §1
# [9] = Drug level in rat at 10 mg/kg, ip after 12 hrs; assay type: ADME, organism-based; conditions: in vivo; procedure, shortened: as §1
# P2Y purinoceptor 14 [10] = biological target: T2, P2Y purinoceptor 14; assay: cell-based; remark: listed apart in the source
# [11] = Half life in human liver microsomes; assay type: ADME, Microsome
# [12] = Lipophilicity, change in Constant K of the compound by RP-HPLC analysis relative to PPTN; assay type: physicochemical
# Procedure, shortened: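 Lipophilicity taken from reversed-phase HPLC retention time on a C18 column. Elution used a 20 min gradient of 10 to 100% acetonitrile in 10 mM triethylammonium acetate. Reported as Δk against the reference antagonist.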
# [13] = Half life in rat at 1 mg/kg, ip; assay type: ADME, organism-based; conditions: in vivo
# P2Y purinoceptor 14 [14] = biological target: T2, P2Y purinoceptor 14; assay: cell-based; remark: listed apart in the source
# [15] = Stability in mouse plasma assessed as compound remaining level at 120 mins; assay type: ADME, cell-free; conditions: 2 h
# [16] = Cmax in rat at 10 mg/kg, ip after 3 to 4 hrs; assay type: ADME, organism-based; design: dose 10 mg/kg, route intraperitoneal; conditions: in vivo; procedure, shortened: as §1
# Mus musculus = assay: Antiasthmatic activity in Aspergillus oryzae protease-mediated C57BL/6J mouse model of allergic asthma assessed as reduction in eosinophil infiltration in bronchoalveolar lavage fluid at 10 mg/kg, ip dosed 30 mins before OVA aerosol challenge and measured 2 days post-challenge by cell differential count assay; assay type: functional, organism-based
# [17] = Tmax in rat at 10 mg/kg, ip; assay type: ADME, organism-based; conditions: in vivo; procedure, shortened: as §1
# [18] = Half life in rat liver microsomes; assay type: ADME, Microsome
# [19] = Aqueous solubility at pH 7.4 by pION method; assay type: physicochemical
# Procedure, shortened: (§2)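 Equilibrium aqueous solubility measured by the pION method at pH 4.0 and at pH 7.4, in μg/mL; mean ± SD.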
# [20] = Plasma concentration in rat at 1 mg/kg, ip after 4 hrs; assay type: ADME, organism-based; procedure, shortened: as §1
# HepG2 = assay: Toxicity in human HepG2 cells; assay type: cell-based
# [21] = Aqueous solubility at pH 4 by pION method; assay type: physicochemical; procedure, shortened: as §2
# [22] = Stability in human plasma assessed as compound remaining level at 120 mins; assay type: ADME, cell-free; conditions: 2 h
# P2Y purinoceptor 14 [23] = biological target: T2, P2Y purinoceptor 14; assay: Inhibition of MRS4174 binding to human P2Y14R expressed in CHO cells pre-incubated for 30 mins before MRS4174 addition and further incubated for 30 mins at pH 7.4 by flow cytomtery based competitive fluorescence assay; assay type: cell-based
# [24] = biological target: Delta-type opioid receptor (Homo sapiens, UniProt P41143); assay: Binding affinity to DOR (unknown origin)
# Chain of Delta-type opioid receptor (P41143 whole entry): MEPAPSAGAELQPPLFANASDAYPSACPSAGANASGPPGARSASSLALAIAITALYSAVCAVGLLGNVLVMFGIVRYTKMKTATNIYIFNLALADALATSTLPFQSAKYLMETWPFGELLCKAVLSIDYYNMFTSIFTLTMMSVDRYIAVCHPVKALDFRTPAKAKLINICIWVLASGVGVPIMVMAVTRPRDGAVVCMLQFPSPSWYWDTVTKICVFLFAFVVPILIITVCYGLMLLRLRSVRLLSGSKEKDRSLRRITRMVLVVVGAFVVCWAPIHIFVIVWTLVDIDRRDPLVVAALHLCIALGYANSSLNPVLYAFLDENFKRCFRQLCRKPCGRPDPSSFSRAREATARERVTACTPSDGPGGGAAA
# [25] = Binding affinity to sigma 2 receptor (unknown origin); design: species or system Homo sapiens
# D(1B) dopamine receptor = D(1B) dopamine receptor (Homo sapiens, UniProt P21918); assay: Binding affinity to dopamine D5 receptor (unknown origin)
# Chain of D(1B) dopamine receptor (P21918 whole entry): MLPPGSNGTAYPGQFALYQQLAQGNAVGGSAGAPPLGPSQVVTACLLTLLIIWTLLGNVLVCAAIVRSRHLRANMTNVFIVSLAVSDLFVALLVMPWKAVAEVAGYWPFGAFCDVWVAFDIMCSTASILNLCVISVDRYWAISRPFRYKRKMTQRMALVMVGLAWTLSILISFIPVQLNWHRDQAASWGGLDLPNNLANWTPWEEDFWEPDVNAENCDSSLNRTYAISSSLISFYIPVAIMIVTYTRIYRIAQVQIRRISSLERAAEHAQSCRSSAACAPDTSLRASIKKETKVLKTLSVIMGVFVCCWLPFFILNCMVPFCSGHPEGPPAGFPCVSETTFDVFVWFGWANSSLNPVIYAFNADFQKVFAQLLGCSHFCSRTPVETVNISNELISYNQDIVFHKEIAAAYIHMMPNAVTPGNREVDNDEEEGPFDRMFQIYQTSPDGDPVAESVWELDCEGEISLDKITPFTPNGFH
# Translocator protein = Translocator protein (Homo sapiens, UniProt P30536); assay: Binding affinity to TSPO receptor (unknown origin)
# Chain of Translocator protein (P30536 whole entry): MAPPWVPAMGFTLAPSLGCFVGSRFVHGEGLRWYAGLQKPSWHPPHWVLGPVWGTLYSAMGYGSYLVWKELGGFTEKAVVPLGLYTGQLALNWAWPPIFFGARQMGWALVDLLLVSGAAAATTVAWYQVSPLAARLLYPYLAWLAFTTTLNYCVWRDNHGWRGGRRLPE
# [26] = biological target: Sigma non-opioid intracellular receptor 1 (Homo sapiens, UniProt Q99720); assay: Binding affinity to sigma 1 receptor (unknown origin)
# Chain of Sigma non-opioid intracellular receptor 1 (Q99720 whole entry): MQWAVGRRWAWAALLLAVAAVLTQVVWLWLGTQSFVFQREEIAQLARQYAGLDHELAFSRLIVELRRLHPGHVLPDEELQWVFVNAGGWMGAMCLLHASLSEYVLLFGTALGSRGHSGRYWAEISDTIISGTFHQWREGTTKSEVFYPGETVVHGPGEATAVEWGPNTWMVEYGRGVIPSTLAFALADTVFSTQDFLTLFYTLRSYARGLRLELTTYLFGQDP
structure (smiles),measurement,setting,value
NC(=O)c1ccc(-c2cc(C(=O)O)cc(-n3cc(-c4ccc(C(F)(F)F)cc4)nn3)c2)cc1,IC50,P2Y purinoceptor 14 [1],902 nM
same,Ki,[2],6890 nM
same,Ratio IC50,Homo sapiens,3.4
O=C(O)c1cc(-c2ccc(C34CCN(CC3)CC4)cc2)c2ccc(-c3ccc(C(F)(F)F)cc3)cc2c1,t1/2,[3],1.12 h
same,solubility,[4],1000 µg/mL
same,half-life,[5],3.46 h
same,IC50,P2Y purinoceptor 14 [6],38.1 nM
same,bioavailability,[7],100%
same,concentration at 2 h,[8],165 nM
same,Drug uptake,[9],200 to 400 ng/kg
same,IC50,P2Y purinoceptor 14 [10],84.5 nM
same,IC50,P2Y purinoceptor 14 [1],21.4 nM
same,t1/2,[11],> 4 h
same,fold change (FC),[12],1.24
same,half-life,[13],5.1 h
same,IC50,P2Y purinoceptor 14 [14],57 nM
same,Stability,[15],100%
same,Cmax,[16],900 ng/mL
same,Activity,Mus musculus,Active
same,Tmax,[17],3 to 4 h
same,t1/2,[18],1.33 h
same,solubility,"[19]; aqueous, read-out: solubility",0.44 to 0.55 µg/mL
same,concentration at 4 h,[20],292 nM
same,IC50,HepG2,> 20000 nM
same,solubility,"[21]; aqueous, read-out: solubility",1.5 to 14.3 µg/mL
same,Stability,[22],100%
O=C(O)c1cc(-c2ccc(C34CCNCC3C4)cc2)cc(-n2cc(-c3ccc(C(F)(F)F)cc3)nn2)c1 (stereo not drawn),IC50,P2Y purinoceptor 14 [23],359 nM
same,Ki,[24],2630 nM
same,Ki,[25],300 nM
same,IC50,P2Y purinoceptor 14 [1],1160 nM
same,Ratio IC50,Homo sapiens,3.3
O=C(O)c1cc(-c2ccc(N3CCNCC3)cc2)cc(-n2cc(-c3ccc(C(F)(F)F)cc3)nn2)c1,Ki,[25],6700 nM
same,Ratio IC50,Homo sapiens,2.1
O=C(O)c1cc(-c2ccc(C34CCNCC3C4(F)F)cc2)cc(-n2cc(-c3ccc(C(F)(F)F)cc3)nn2)c1 (stereo not drawn),IC50,P2Y purinoceptor 14 [23],639 nM
O=C(O)c1cc(-c2ccc(C3CCNCC3)cc2)cc(-n2cc(-c3ccc(C(F)(F)F)cc3)nn2)c1,Activity,Mus musculus,inactive
CC(=O)N1CCC(c2ccc(-c3cc(C(=O)O)cc4cc(-c5ccc(C(F)(F)F)cc5)ccc34)cc2)CC1,Ki,D(1B) dopamine receptor,4380 nM
same,Activity,Mus musculus,Active
same,solubility,[19]; buffer,2.32 µg/mL
same,solubility,[21]; buffer,0.09 µg/mL
same,Ki,Translocator protein,510 nM
NC(=O)c1ccc(-c2cc(C(=O)O)cc(-c3cn(-c4ccc(C(F)(F)F)cc4)nn3)c2)cc1,Ki,[24],2480 nM
same,Ki,[26],500 nM
same,Ki,[25],2910 nM
